In ChEMBL document CHEMBL5661964, “Selective in vivo and in vitro effects of a small molecule inhibitor of cyclin-dependent kinase 4” (J Natl Cancer Inst, 2001):
Activity calls are given as the source filed them. The rule behind the calls is not given here.

Legend:
HCT-116 [1] = experiment: Antitumor activity against human HCT-116 cells xenografted in nude mouse assessed as decrease tumor volume at 75 mg/kg, iv administered once per week measured after 29 days; type: functional, organism-based; settings: time 29.0 day
Method in brief: (§1)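 Female BALB/c nu/nu mice (19–21 g) received 0.1 mL of HCT116 suspension (1 × 10^7 viable cells/mL, Hanks' buffer) s.c. At day 20 (tumours ~100 mm3), they were randomised into groups of eight. Dosing was i.v. via lateral tail vein at 10 mL/kg for 29 days. Blinded caliper volumes (L × W² × π/6) were taken every 2–4 days. Comparison to […] vehicle controls used one-way ANOVA/Dunnett; log-volume slopes gave growth rate.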

HCT-116 [2] = experiment: Antitumor activity against human HCT-116 cells xenografted in nude mouse assessed as decrease tumor growth at 75 mg/kg, iv administered once per week measured after 29 days; type: functional, organism-based; settings: time 29.0 day; method in brief: as §1

Q: Which results are given for `O=c1[nH]cc(F)c(=O)[nH]1`?
A: Activity (HCT-116 [1]): Active; Activity (HCT-116 [2]): Active
